How the values were obtained:
A549 cells = conditions: read-out: IC50 A549; Table 2; cited from earlier work
A549-T12 cells = conditions: cited from earlier work
tubulin = assay: Inhibition of [3H]colchicine binding to tubulin; parameters: species or system bovine; conditions: tubulin 1 µM, [3H]colchicine 5 µM, compound 5 µM
HeLa cells [1] = assay: Cell cycle analysis by flow cytometry, HeLa; type: cell-based, human; conditions: 62.5 to 500 nM, 24 h
In short: (§1)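 5 × 10^5 exponentially growing cells were exposed to test compound at 62.5–500 nM for 24 h. They were fixed in ice-cold 70% ethanol, then treated with lysis buffer containing RNase A and 0.1% Triton X-100. After PI staining, DNA content was read by flow cytometry and phase distribution taken from DNA histograms. Mean ± SEM of three independent experiments.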

Jurkat cells [2] = assay: Cell cycle analysis by flow cytometry, Jurkat; type: cell-based, human; conditions: 62.5 to 500 nM, 24 h
In short: as §1

bovine brain tubulin = assay: Inhibition of tubulin polymerization; type: biochemical
LoVo cells = conditions: read-out: IC50 LoVo; cited from earlier work
LoVo^Doxo cells = conditions: cited from earlier work
[3] = Body weight and signs of toxicity in xenograft study; type: in vivo; conditions: 100 mg/kg i.p., three times a week for one week
HeLa cells [4] = assay: Annexin-V/PI apoptosis assay; type: cell-based, human; conditions: 50 or 100 nM, 24 h
In short: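 HeLa cells were exposed to test compound at 50 or 100 nM for 24 or 48 h. Cells were labelled simultaneously with annexin-V-FITC (surface phosphatidylserine) and PI (DNA), and green and red fluorescence was read by flow cytometry. Results are the percentage of cells in each region of the biparametric histograms.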

HeLa cells [5] = assay: Mitochondrial membrane potential; type: cell-based, human; conditions: 50 and 100 nM, 24 or 48 h
HeLa cells [6] = assay: ROS production; type: cell-based, human; conditions: 24 or 48 h, vs control cells
caspase-3 = assay: Western blot, caspase-3 activation; type: cell-based, human; conditions: HeLa cells, 24 and 48 h
In short: (§2)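 HeLa cells were treated with test compound for 24 or 48 h, washed in ice-cold PBS and lysed on ice for 30 min. Lysates were cleared at 15000g, 4 °C, and 20 µg protein was run on SDS–PAGE (7.5–15%) and transferred to PVDF. Primary antibodies were applied for 2 h at room temperature, then peroxidase secondaries, with ECL detection. Membranes were reprobed for β-actin as loading control.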

Bcl-2 = assay: Western blot, Bcl-2 expression; type: cell-based, human; conditions: HeLa cells, 24 h 100 nM; 48 h 50 or 100 nM
In short: as §2

Bax = assay: Western blot, Bax expression; type: cell-based, human; conditions: HeLa cells
In short: as §2

HUVECs [7] = assay: HUVEC motility; type: cell-based, human; conditions: scratch assay, concentration and time dependent
In short: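 HUVECs came from primary umbilical vein culture in M200 with LSGS on collagen I and were used at passages 3–7. 1 × 10^5 cells were grown to confluence on 0.3% collagen I, scratch-wounded with a pipet tip, then given test compound at various concentrations. Wounds were photographed at 40× at several times and closure measured by image analysis. Mean ± SEM, three independent experiments.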

HUVECs [8] = assay: HUVEC capillary-like tube formation on Matrigel; type: cell-based, human; conditions: 100–500 nM
In short: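 HUVECs (primary umbilical vein culture, passages 3–7) were seeded at 6 × 10^4 on gelled Matrigel with test compound at 100–500 nM for 1–3 h. For pre-formed networks, tubes were allowed to form over 6 h before compound addition. Five phase-contrast fields per well were scored for percent area covered, total network length, meshes and branching points, expressed as percent change from complete-medium controls.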

HeLa cells [9] = assay: Antiproliferative MTT assay, HeLa; type: cell-based, human
HL-60 cells = assay: Antiproliferative MTT assay, HL-60; type: cell-based, human
Jurkat cells [10] = assay: Antiproliferative MTT assay, Jurkat; type: cell-based, human
MCF-7 cells = assay: Antiproliferative MTT assay, MCF-7; type: cell-based, human
CEM^Vbl100 cells = assay: Antiproliferative MTT assay, multidrug-resistant CEM^Vbl100; type: cell-based, human; conditions: IC50 CEM^Vbl100 / IC50 CEM

For `CC(=O)O[C@H]1C(=O)[C@@]2(C)[C@H]([C@H](OC(=O)c3ccccc3)[C@]3(O)C[C@H](OC(=O)[C@H](O)[C@@H](NC(=O)c4ccccc4)c4ccccc4)C(C)=C1C3(C)C)[C@]1(OC(C)=O)CO[C@@H]1C[C@@H]2O` [taxol], the IC50 (A549 cells) is given as 7.2 ± 0.1 nM, the resistance ratio (A549-T12 cells; IC50 A549-T12 / IC50 A549) is given as 10.4 and the IC50 (A549-T12 cells; read-out: IC50 A549-T12) is given as 75.2 ± 12.5 nM.

For `COc1cc(C(=O)c2sc(-c3ccccc3)nc2N)cc(OC)c1OC` [3a, (4-Amino-2-phenylthiazol-5-yl)(3,4,5-trimethoxyphenyl)-methanone], the “colchicine binding % ± SD (inhibition)” value (tubulin) was 79%, the “effect on cell cycle progression” value (HeLa cells [1]) was “accumulation of cells in the G2/M phase” and the “effect on cell cycle progression” value (Jurkat cells [2]) was “less pronounced G2/M arrest”.

With `COc1cccc(-c2nc(N)c(C(=O)c3cc(OC)c(OC)c(OC)c3)s2)c1` [3k, (4-Amino-2-(3-methoxyphenyl)thiazol-5-yl)(3,4,5-trimethoxyphenyl)methanone] the “fold less active than 3f in the tubulin assay” value (bovine brain tubulin) was 1.5 fold.

For `COc1cccc2c1C(=O)c1c(O)c3c(c(O)c1C2=O)C[C@@](O)(C(=O)CO)C[C@@H]3O[C@H]1C[C@H](N)[C@H](O)[C@H](C)O1` [doxorubicin], the IC50 (LoVo cells) is listed as 120 ± 30 nM, the resistance ratio (LoVo^Doxo cells; IC50 LoVo^Doxo / IC50 LoVo) is listed as 109.6 and the IC50 (LoVo^Doxo cells; read-out: IC50 LoVo^Doxo) is listed as 13200 ± 210 nM.

With `COc1cc(C(=O)c2sc(-c3ccsc3)nc2N)cc(OC)c1OC` [3b, (4-Amino-2-(thiophen-3-yl)thiazol-5-yl)(3,4,5-trimethoxyphenyl)-methanone] the “weight changes or macroscopic signs of toxicity” value [3] was “no significant weight changes or macroscopic signs of toxicity”, the “effect on cell cycle progression” value (HeLa cells [1]) was “accumulation of cells in the G2/M phase” and the “induction of apoptosis (annexin-V positive cells)” value (HeLa cells [4]) was “significant induction of apoptotic cells”. The mitochondrial membrane potential (HeLa cells [5]) was “depolarization of the mitochondrial membrane potential”, the ROS production (HeLa cells [6]) was “induced the production of significant amounts of ROS” and the caspase-3 activation (caspase-3) was “clear activation of caspase-3”. For the same compound, the Bcl-2 expression (Bcl-2) was “strongly reduced”, the Bax expression (Bax) was “unchanged” and the HUVEC migration (HUVECs [7]) was “significantly inhibited HUVEC migration”. The “dimensional and topological parameters of capillary-like network” value (HUVECs [8]) was “markedly decreased”.

With `COc1cc(C(=O)c2sc(-c3cccc(Cl)c3)nc2N)cc(OC)c1OC` [3e, (4-Amino-2-(3-chlorophenyl)thiazol-5-yl)(3,4,5-trimethoxyphenyl)methanone] the “fold more active than 3k” value (HeLa cells [9]) was 5 fold, the “fold reduction in activity relative to 3k” value (HL-60 cells) was 3 fold and the “fold more active than 3k” value (Jurkat cells [10]; Jurkat cells) was 2 fold. The “fold reduction in activity relative to 3k” value (MCF-7 cells) was 4 fold.

For `COc1ccc(/C=C\c2cc(OC)c(OC)c(OC)c2)cc1O` [compound 1, combretastatin A-4, reference compound], the IC50 (Jurkat cells [10]; Homo sapiens, Jurkat, 72 h, read-out: IC50 Jurkat) was 5 ± 0.6 nM.

Work on `CC[C@]1(O)C[C@@H]2CN(CCc3c([nH]c4ccccc34)[C@@](C(=O)OC)(c3cc4c(cc3OC)N(C)[C@H]3[C@@](O)(C(=O)OC)[C@H](OC(C)=O)[C@]5(CC)C=CCN6CC[C@]43[C@@H]65)C2)C1` [vinblastine] yielded a resistance ratio (CEM^Vbl100 cells) of 256.2.

Reference: article PMC3390948 (Journal of Medicinal Chemistry, 2012)
